Assay outcomes deposited in PubChem BioAssay by several laboratories.
UPR XBP1 act: adaptive UPR (XBP1) activation | activation, % at 20 µM | actives 0.33% (n = 330,000) | CHO-XBP1 luciferase reporter, IRE1-XBP1 UPR activation, luminescence; percent of tunicamycin response, DMSO as zero;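 active = versus positive control, 20 µM dose yields 30% or more activation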;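 also: 100% = tunicamycin at 10 µg/mL and 0% = DMSO only wells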
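Material: IRE1-XBP1 luciferase reporter CHO line / Quantity: one thousand reporter cells per well / Buffer or medium: F12 with 10% serum / Compound: 20 µM single concentration, DMSO 1% / Times: 6 h treatment, 37 °C / Detection: Steady-Glo luciferase glow luminescence, 10 min after reagent addition / Benchmarks: tunicamycin high, DMSO low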
CHOP inhibitor: inhibitors of CHOP induction in ER stress response; inhibition, % at 10 µM; actives 3.8% (n = 220,000); CHO-K1 CHOP-promoter luciferase, tunicamycin-induced, 15-18 h;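 active = compounds that reduced the stress-induced luciferase reporter signal by more than about 70% of percent inhibition, limit read from the data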;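 also: 0% = tunicamycin plus vehicle and 100% = wells without tunicamycin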
CHOP UPR activ: apoptotic UPR (CHOP) activation; activation, % at 10 µM; AID 449763; CHO-CHOP luciferase reporter, luminescence; percent of tunicamycin response over DMSO baseline; actives 0.34% (n = 330,000);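 active = at 10 µM dose, activation of 40% or more, normalized to positive control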;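 also: 100% = tunicamycin at 10 µg/mL and 0% = DMSO alone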
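measured by = luciferase luminescence | assay system = CHO-CHOP cells, stable luciferase reporter of PERK-eIF2a-CHOP signalling | amount = 500 reporter cells seeded per well | timing = 6 h compound exposure at 37 °C after overnight seeding | controls = positive tunicamycin 10 µg/mL, negative DMSO alone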
FXN GAA850 act: increases GAA850 frataxin promoter reporter activity | HEK293 lucGAA850 FXN promoter luciferase reporter, 24 h; percent of 10 µM SAHA response | activation, % at 6 µM | actives 0.56% (n = 360,000) | AID 540364;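 active = activation above the average of all compounds screened plus 3 SD, cutoff fixed separately per campaign, cut at about 7.5% in these data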;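 also: 0% = DMSO wells and 100% = 10 µM SAHA wells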
The depositor's hits bear a star; x = no result given. The full list was thinned out, with hits kept by preference.

SMILES | UPR XBP1 act | CHOP inhibitor | CHOP UPR activ | FXN GAA850 act
CC(C)(C)SCCNC(=O)COc1ccc(Cl)cc1 | -3.6 | 13.3 | -0.8 | 1.1
C=CCN1CCc2cc(O)c(O)cc2C(c2ccccc2)C1 (centres undefined) | -8.0 | 95.2* | -0.7 | 1.6
CCN(C(=O)c1ccc2c(Cl)c3c(nc2c1)CCC3)c1ccc(C)c(C)c1 | -1.5 | 91.0* | -1.9 | -3.2
CC1(C(=O)NS(=O)(=O)c2ccccc2Cl)CCN1C(=O)COc1ccc(Cl)cc1 (centres undefined) | x | x | x | 1.5
Cc1cccc(C)c1NC(=O)CNC(=O)CNC(=O)c1ccc2ccccc2c1 | x | x | x | 1.3
CC(=O)N(C(C)=O)c1nc(-c2ccccc2)cn1/N=C/c1cccc([N+](=O)[O-])c1 | 0.0 | 91.8* | -2.0 | -1.1
COc1ccccc1CNc1nc(NCc2ccc3occc3c2)c2sccc2n1 | x | x | x | 0.1
O=C(CSCc1ccc(Cl)cc1)N/N=C/c1ccc(OCC(=O)Nc2ccccc2)cc1 | -7.4 | -1.1 | -3.1 | -2.0
CCOC(=O)c1c(C)[nH]c(C(=O)COC(=O)C(C)Oc2ccc(Cl)cc2Cl)c1C (centres undefined) | -0.7 | 74.6* | -0.3 | 0.6
COc1ccccc1N1CC(C(=O)OCC(=O)c2c(N)n(C)c(=O)n(C)c2=O)CC1=O (centres undefined) | x | x | x | -1.4
CN(C)C(=O)COC(=O)c1ccccc1Nc1ccc(SC(F)F)cc1 | 3.5 | -12.3 | 4.0 | 3.5
COc1ccc(/C=N/Nc2nc(Nc3ccccc3)nc(N3CCCC3)n2)cc1[N+](=O)[O-] | 13.3 | 83.5* | 39.3 | 0.1
CC(/C=N/NC(=O)Cn1nccc1C)=C\c1ccc(C(C)C)cc1 | -2.6 | 76.3* | 7.4 | 3.5
Cc1ccc(Cn2ccc(NC(=O)c3cc(-c4ccc(Cl)cc4)on3)n2)cc1 | -1.4 | 13.8 | -0.3 | 1.4
COc1ccccc1C(=O)Nc1nnc(-c2ccc(F)cc2)s1 | 4.4 | x | 8.7 | 0.9
CSc1ccccc1NC(=O)CN(C)Cc1ccc(Br)cc1 | 0.5 | 80.3* | 2.1 | 3.0
CC(C)NC(=O)c1cccc2c(-c3ccc(F)c(F)c3)coc12 | x | x | x | 0.9
CCOC(=O)c1c(C)[nH]c(C(=O)CSc2nnc(-c3cccs3)n2Cc2ccccc2)c1C | 16.8 | 78.8* | -0.3 | -5.2
NC(=O)c1ccsc1NC(=O)COC(=O)Cc1c[nH]c2ccccc12 | -2.5 | x | 2.3 | 1.1
c1ccc(-c2noc(-c3ccc4ccccc4c3)n2)nc1 | -6.6 | 92.6* | -9.5 | -15.1
Cc1ccc(N=N/C(=C\O)C(=O)c2ccc(Cl)cc2)cc1 | 8.3 | 95.2* | 24.9 | 3.7
O=c1[nH]c(CSc2ncnc3sccc23)nc2cc(C(F)(F)F)ccc12 | -2.7 | 88.7* | -1.5 | 0.4
CCOC(=O)c1c(NC(=O)CN2C(=O)NC3(CCC(C)CC3)C2=O)sc(C)c1-c1ccc(C)cc1 (centres undefined) | 8.0 | 81.9* | 3.5 | 0.1
S=C(Nc1ccccc1Cl)Nc1ccc(Cl)cc1Cl | -0.8 | 1.2 | -1.7 | -1.9
CCOC(=O)c1c(-c2ccc(C)o2)csc1NC(=O)CN(C)CC(=O)Nc1ccc(C)cc1 | -2.1 | 89.4* | 0.6 | 2.1
SMILES | UPR XBP1 act | CHOP inhibitor | CHOP UPR activ | FXN GAA850 act
O=C1NN(c2ccc(F)cc2)C(=O)/C1=C\c1cnn(-c2ccccc2)c1 | 19.9 | 70.2* | 7.5 | x
CSc1ccccc1NC(=O)CSCc1ccccc1Br | -0.7 | 71.8* | -3.5 | -1.5
COc1ccccc1C(=O)NC(=S)/C=C1/N(C)c2ccccc2C1(C)C | 1.3 | 73.4* | 4.9 | -1.9
CCCCN(C)C(=O)c1sc(=O)n(Cc2ccc(Cl)c(Cl)c2)c1C | x | x | x | -1.4
Cc1cc(C)cc(C(O)c2ncc(-c3ccccc3C)[nH]2)c1 (centres undefined) | x | x | x | -0.1
O=C(Nc1ccc(C(F)(F)F)cc1Cl)c1ccc(Cn2cc(Br)cn2)o1 | -2.5 | 73.0* | -2.1 | 0.2
O=C(CN1CCN(C(C(=O)Nc2cc(C(F)(F)F)ccc2Cl)c2ccccc2)CC1)NC1CC1 (centres undefined) | x | x | x | -0.1
O=c1cc(-c2c(F)c(F)c(F)c(F)c2F)oc2ccccc12 | 4.8 | 29.1 | 3.4 | 0.5
C=CCn1c(SCC(=O)Nc2sccc2C(N)=O)nc2ccc(Cl)cc2c1=O | -3.9 | 77.9* | 2.1 | 2.6
COC(=O)c1c(NC(=O)CN2CCCc3ccccc32)sc(C)c1C | -1.7 | 70.4* | -3.1 | 4.4
Cc1sc(NC(=O)CCl)c(C(=O)c2ccccc2)c1C | -6.9 | 107.8* | -6.4 | -7.0
Cc1ccc(-n2ncc3c(=O)n(-c4cccc(C)c4)c(=O)[nH]c32)cc1 | x | x | x | -0.1
